According to ChEMBL document CHEMBL3580553, “Potent and Nontoxic Chemosensitizer of P-Glycoprotein-Mediated Multidrug Resistance in Cancer: Synthesis and Evaluation of Methylated Epigallocatechin, Gallocatechin, and Dihydromyricetin Derivatives” (J Med Chem, 2015):
Active and inactive are the calls of the source. The rule behind the calls is not given here.

Columns and labels:
Homo sapiens [1] = species on record: Homo sapiens; experiment: Modulation of P-gp (unknown origin) transfected in human MDA435/LCC6MDR cells assessed as restoration of intracellular doxorubicin accumulation after 150 mins by spectrofluorometric analysis relative to parental cells; format: cell-based
Method in brief: (§1)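 LCC6 or LCC6MDR cells (1 × 10⁶) incubated with 20 μM DOX plus 2 μM modulator, 150 min at 37 °C; 0.2% DMSO as negative control; cells washed in cold PBS, lysed in 0.75 M HCl/0.2% Triton X-100 in isopropanol; supernatant DOX fluorescence read by spectrofluorometry.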

Homo sapiens [2] = species on record: Homo sapiens; experiment: Modulation of P-gp (unknown origin) transfected in human MDA435/LCC6MDR cells assessed as restoration of intracellular doxorubicin accumulation at 3 uM after 150 mins by spectrofluorometric analysis relative to parental cells; format: cell-based
Method in brief: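 LCC6MDR cells with 20 μM DOX and modulator at 0, 0.05, 0.1, 0.5, 1, 3 or 8 μM; cells lysed and intracellular DOX measured by spectrofluorometry. N = 2–5 independent experiments, mean ± SEM.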

L929 = experiment: Cytotoxicity against mouse L929 cells after 3 days by MTS assay; format: cell-based; details: L929, 72 h
[3] = biological target: T1, ATP-dependent translocase ABCB1 (Homo sapiens, UniProt P08183); experiment: Modulation of P-gp (unknown origin) transfected in human MDA435/LCC6MDR cells assessed as reversible of paclitaxel resistance measured as IC50 for paclitaxel at 1 uM after 5 days by CellTiter 96 Aqueous assay relative to PTX alone treated cell; format: cell-based; details: 120 h
[4] = Cytotoxicity against human LCC-6 cells after 3 days by MTS assay; format: functional, cell-based; details: LCC-6, 72 h
[5] = Cytotoxicity against human MDA435/LCC6MDR cells after 3 days by MTS assay; format: functional, cell-based; details: 72 h
[6] = biological target: T1, ATP-dependent translocase ABCB1; experiment: Modulation of P-gp (unknown origin) transfected in human MDA435/LCC6MDR cells assessed as reversible of paclitaxel resistance measured as IC50 for paclitaxel at 10 uM after 5 days by CellTiter 96 Aqueous assay relative to PTX alone treated cell; format: cell-based; details: 120 h
Method in brief: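 They were held 5 days at 37 °C and viability read by CellTiter 96 AQueous (MTS). […] RF = IC50 of PTX without modulator / IC50 with modulator.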

[7] = Drug uptake in human LCC-6 cells at 200 uM after 150 mins by spectrofluorometry; format: ADME, cell-based; details: lcc-6, 2.5 h
Method in brief: (§2)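 LCC6 or LCC6MDR cells (3 × 10⁶) incubated with 20 or 200 μM compound or DOX, 37 °C, 150 min. Compound: pellet extracted with methanol, supernatant by reversed-phase C18 HPLC, methanol eluent, 1 mL/min, UV detection at 308 or 270 nm. DOX: lysis buffer, fluorescence by spectrofluorometer. N = 2–3, mean ± SEM.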

[8] = P-gp (unknown origin)- mediated durg uptake in human MDA435/LCC6MDR cells at 20 uM after 150 mins by spectrofluorometry relative to control; format: ADME, cell-based; details: 2.5 h; method in brief: as §2
LCC6MDR (human) = experiment: Inhibition of P-gp-mediated doxorubicin efflux in human LCC6MDR cells measured at 1.5 uM after 30 to 150 mins by spectrofluorometry relative to control
LCC-6 [9] = experiment: Effect on doxorubicin influx in human LCC-6 cells measured at 1.5 uM after 30 to 150 mins by spectrofluorometry relative to control; format: functional, cell-based
LCC-6 [10] = experiment: Effect on doxorubicin efflux in human LCC-6 cells measured at 1.5 uM after 30 to 150 mins by spectrofluorometry relative to control; format: functional, cell-based
Method in brief: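 Efflux: LCC6 or LCC6MDR cells preloaded with 20 μM DOX 1 h at 37 °C, washed in PBS, resuspended in DMEM ± 1.5 μM modulator; samples at 0, 30, 60, 90, 120, 150 min chilled on ice; intracellular DOX by spectrofluorometry. DMSO control; N = 3–4, mean ± SEM.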

[11] = Drug uptake in human LCC-6 cells at 20 uM after 150 mins by spectrofluorometry; format: ADME, cell-based; details: lcc-6, 2.5 h; method in brief: as §2
[12] = biological target: T1, ATP-dependent translocase ABCB1; experiment: Modulation of P-gp (unknown origin) transfected in human MDA435/LCC6MDR cells assessed as induction of intracellular doxorubicin accumulation at 2 uM after 150 mins by spectrofluorometric analysis relative to control; format: cell-based; details: 2.5 h; method in brief: as §1
[13] = P-gp (unknown origin)- mediated durg uptake in human MDA435/LCC6MDR cells at 200 uM after 150 mins by spectrofluorometry relative to control; format: ADME, cell-based; details: 2.5 h, in the assay text read “by HPLC” for “by spectrofluorometry”; method in brief: as §2
[14] = Selectivity index, ratio of IC50 for mouse […] cells to EC50 for modulation of P-gp (unknown origin) transfected in human MDA435/LCC6MDR cells assessed as reversing paclitaxel resistance; design: species or system L929
[15] = Modulation of P-gp (unknown origin) transfected in human MDA435/LCC6MDR cells assessed as reversible of paclitaxel resistance measured as IC50 for paclitaxel at 1 uM after 5 days by CellTiter 96 Aqueous assay
[16] = biological target: Multidrug resistance-associated protein 1 (Homo sapiens, UniProt P33527); experiment: Modulation of MRP1 (unknown origin) transfected in human 2008/MRP1 cells assessed as potentiation of doxorubicin-induced cytotoxicity measured as doxorubicin IC50 at 1 uM after 5 days by MTS assay relative to doxorubicin alone treated cell; format: cell-based; details: 2008/mrp1, 120 h
Method in brief: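 After 5 days at 37 °C, viability was read by MTS. Doxorubicin IC50 came from nonlinear regression, and RF = IC50 without/with modulator. Parental 2008/P cells served as reference. N = 2−4, triplicates, mean ± SEM.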

[17] = biological target: T2, Broad substrate specificity ATP-binding cassette transporter ABCG2 (Homo sapiens, UniProt Q9UNQ0); experiment: Modulation of BCRP (unknown origin) transfected in human HEK293/R2 cells assessed as potentiation of topotecan-induced cytotoxicity measured as topotecan IC50 at 1 uM after 5 days by MTS assay relative to topotecan alone treated cell; format: cell-based; details: hek293/r2, 120 h
T2 sequence (Q9UNQ0 whole entry): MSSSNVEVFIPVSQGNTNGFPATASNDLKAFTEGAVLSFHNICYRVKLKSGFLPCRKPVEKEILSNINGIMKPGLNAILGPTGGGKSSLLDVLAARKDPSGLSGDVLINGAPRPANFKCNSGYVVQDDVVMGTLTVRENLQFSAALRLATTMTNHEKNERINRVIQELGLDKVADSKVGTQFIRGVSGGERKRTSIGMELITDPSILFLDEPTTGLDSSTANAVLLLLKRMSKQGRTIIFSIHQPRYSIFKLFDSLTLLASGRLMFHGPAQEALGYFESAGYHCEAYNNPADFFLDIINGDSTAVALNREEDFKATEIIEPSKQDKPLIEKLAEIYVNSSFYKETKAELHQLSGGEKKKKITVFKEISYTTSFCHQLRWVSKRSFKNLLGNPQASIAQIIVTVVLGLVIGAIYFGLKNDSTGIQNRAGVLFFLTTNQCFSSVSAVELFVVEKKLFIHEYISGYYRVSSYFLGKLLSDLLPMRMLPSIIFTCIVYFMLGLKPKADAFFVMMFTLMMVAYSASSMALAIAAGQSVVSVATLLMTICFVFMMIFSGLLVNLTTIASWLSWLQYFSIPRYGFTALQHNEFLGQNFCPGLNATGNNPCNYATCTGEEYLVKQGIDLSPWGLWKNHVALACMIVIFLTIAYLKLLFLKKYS
Method in brief: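 Incubated 5 days at 37 °C; viability by MTS. Topotecan IC50 came from nonlinear regression, and RF = IC50 without/with modulator. Empty-vector HEK293/pcDNA3.1 served as reference. N = 2−4, triplicates, mean ± SEM.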

[18] = Drug uptake in human LCC-6 cells at 20 uM after 150 mins by spectrofluorometry relative to P-gp expressing cells; format: ADME, cell-based; details: lcc-6, 2.5 h; method in brief: as §2

Sequence of Multidrug resistance-associated protein 1 (P33527 whole entry): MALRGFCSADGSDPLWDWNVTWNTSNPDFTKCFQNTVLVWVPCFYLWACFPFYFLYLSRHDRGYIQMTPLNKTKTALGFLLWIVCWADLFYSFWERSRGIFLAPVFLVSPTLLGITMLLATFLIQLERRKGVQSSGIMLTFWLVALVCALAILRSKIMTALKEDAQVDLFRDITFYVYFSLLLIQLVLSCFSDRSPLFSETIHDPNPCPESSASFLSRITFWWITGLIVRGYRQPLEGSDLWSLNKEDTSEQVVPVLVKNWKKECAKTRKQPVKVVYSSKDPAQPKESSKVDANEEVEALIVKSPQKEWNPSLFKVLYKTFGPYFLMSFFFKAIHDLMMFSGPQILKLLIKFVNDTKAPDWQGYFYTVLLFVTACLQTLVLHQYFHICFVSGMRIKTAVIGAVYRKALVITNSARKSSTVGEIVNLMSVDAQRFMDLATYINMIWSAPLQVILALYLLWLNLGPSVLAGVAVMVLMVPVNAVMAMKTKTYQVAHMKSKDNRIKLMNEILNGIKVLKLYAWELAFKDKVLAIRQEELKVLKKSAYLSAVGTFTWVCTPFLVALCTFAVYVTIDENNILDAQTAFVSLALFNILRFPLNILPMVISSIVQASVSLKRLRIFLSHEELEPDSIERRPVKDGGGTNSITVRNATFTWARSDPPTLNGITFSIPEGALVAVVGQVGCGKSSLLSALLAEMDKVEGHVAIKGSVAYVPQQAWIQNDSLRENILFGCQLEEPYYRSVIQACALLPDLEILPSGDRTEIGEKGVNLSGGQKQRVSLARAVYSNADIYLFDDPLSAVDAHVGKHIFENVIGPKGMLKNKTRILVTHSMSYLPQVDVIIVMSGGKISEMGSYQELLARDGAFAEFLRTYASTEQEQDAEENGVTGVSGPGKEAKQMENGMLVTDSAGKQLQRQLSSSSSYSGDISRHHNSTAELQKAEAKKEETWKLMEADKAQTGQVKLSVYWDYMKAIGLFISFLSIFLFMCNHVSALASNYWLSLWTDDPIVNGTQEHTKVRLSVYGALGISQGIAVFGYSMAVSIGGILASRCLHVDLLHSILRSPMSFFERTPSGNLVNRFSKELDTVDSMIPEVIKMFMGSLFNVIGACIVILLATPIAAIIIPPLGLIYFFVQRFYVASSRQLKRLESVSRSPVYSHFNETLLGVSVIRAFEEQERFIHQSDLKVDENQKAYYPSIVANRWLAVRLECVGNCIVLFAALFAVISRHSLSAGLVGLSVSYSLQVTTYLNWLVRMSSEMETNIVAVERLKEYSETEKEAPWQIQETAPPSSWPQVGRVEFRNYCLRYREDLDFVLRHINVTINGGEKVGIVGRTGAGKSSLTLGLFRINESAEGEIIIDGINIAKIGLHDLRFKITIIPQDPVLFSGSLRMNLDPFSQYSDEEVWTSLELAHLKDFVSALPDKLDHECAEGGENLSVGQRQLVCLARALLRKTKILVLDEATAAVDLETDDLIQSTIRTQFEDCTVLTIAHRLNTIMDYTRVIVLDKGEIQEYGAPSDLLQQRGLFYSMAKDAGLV
T1 sequence (P08183 whole entry): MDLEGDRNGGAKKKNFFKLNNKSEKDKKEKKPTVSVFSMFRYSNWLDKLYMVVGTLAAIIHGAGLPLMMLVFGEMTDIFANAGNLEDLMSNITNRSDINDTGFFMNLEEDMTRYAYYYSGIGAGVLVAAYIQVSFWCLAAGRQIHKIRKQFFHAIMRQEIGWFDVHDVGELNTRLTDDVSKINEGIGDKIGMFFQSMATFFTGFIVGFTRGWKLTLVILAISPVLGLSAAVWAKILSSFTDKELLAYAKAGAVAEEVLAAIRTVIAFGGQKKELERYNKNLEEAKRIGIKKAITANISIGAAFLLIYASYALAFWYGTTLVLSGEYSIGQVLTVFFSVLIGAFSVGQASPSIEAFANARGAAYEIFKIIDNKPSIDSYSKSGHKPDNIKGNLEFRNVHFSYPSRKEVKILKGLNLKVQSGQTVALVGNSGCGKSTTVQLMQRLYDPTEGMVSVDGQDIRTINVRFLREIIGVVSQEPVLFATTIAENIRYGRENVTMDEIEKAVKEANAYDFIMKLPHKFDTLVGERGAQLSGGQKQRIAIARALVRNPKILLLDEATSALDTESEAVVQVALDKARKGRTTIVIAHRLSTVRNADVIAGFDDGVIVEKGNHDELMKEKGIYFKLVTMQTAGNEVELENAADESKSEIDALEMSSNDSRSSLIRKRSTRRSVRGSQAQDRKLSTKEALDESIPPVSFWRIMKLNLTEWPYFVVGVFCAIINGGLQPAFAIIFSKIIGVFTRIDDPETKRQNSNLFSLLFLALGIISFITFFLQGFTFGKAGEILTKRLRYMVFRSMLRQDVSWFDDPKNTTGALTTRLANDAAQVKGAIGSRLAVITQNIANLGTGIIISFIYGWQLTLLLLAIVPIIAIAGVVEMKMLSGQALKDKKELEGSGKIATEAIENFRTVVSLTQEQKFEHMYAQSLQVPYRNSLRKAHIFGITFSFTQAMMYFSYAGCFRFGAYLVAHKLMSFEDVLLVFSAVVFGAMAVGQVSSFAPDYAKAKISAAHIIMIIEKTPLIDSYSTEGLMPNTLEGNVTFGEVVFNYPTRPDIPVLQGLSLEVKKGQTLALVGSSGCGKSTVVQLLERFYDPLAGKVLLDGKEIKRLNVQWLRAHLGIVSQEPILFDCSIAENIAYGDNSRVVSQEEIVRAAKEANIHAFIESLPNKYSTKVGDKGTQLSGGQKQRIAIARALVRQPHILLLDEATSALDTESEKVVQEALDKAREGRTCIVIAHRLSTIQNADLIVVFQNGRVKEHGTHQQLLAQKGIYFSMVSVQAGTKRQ

Row | SMILES | Ratio [3] | Drug uptake [7] | Drug uptake [8] | Drug uptake [11] | fold change (FC) [12] | Drug uptake [13] | IC50 [15] [µM] | Drug uptake [18] | Activity (Homo sapiens [1]) | Activity (Homo sapiens [2]) | IC50 (L929) [µM] | IC50 [4] [µM] | IC50 [5] [µM] | Ratio [6] | inhibition (LCC6MDR (human)) | Activity (LCC-6 [9]) | Activity (LCC-6 [10]) | Ratio IC50/EC50 [14] | Ratio [16] | Ratio [17]
1 | COc1ccc(CCN(C)CCCC(C#N)(c2ccc(OC)c(OC)c2)C(C)C)cc1OC (stereo unspecified) |  |  |  |  |  |  |  |  | Dose-dependent effect | Active |  |  |  |  |  |  |  |  |  | 
2 | O=C(O[C@@H]1Cc2c(O)cc(O)cc2O[C@@H]1c1cc(O)c(O)c(O)c1)c1cc(O)c(O)c(O)c1 [EPIGALOCATECHIN GALLATE] | 1.2 |  |  |  |  |  |  |  |  |  | 82.3 | 69.1 | 56 | 1.2 |  |  |  |  |  | 
3 | COc1cc(OC)c2c(c1)O[C@H](c1cc(OC)c(OC)c(OC)c1)[C@@H](OC(=O)c1ccc(F)c(NC(=O)c3ccc(OC)c(OC)c3)c1)C2 | 31.4 |  |  |  |  |  | 0.0046 |  |  |  | > 100 | > 100 | > 100 |  |  |  |  | >585 | 2.6 | 10.4
4 | COc1cccc2c1C(=O)c1c(O)c3c(c(O)c1C2=O)C[C@@](O)(C(=O)CO)C[C@@H]3O[C@H]1C[C@H](N)[C@H](O)[C@H](C)O1 [DOXORUBICIN] |  |  |  |  |  |  |  | Active |  |  |  |  |  |  |  |  |  |  |  | 
5 | COc1cc(OC)c2c(c1)O[C@H](c1cc(OC)c(OC)c(OC)c1)[C@H](OC(=O)c1ccc(F)c(NC(=O)c3ccc(OC)c(OC)c3)c1)C2 | 48.2 |  |  |  | 2.5 |  |  |  | Dose-dependent effect |  | > 100 | > 100 | > 100 |  |  |  |  | >698 | 0.8 | 2.7

Further lines, with some results ahead:

Row | Ratio [3] | Drug uptake [7] | Drug uptake [8] | Drug uptake [11] | fold change (FC) [12] | Drug uptake [13] | IC50 [15] [µM] | Drug uptake [18] | SMILES | Activity (Homo sapiens [1]) | Activity (Homo sapiens [2]) | IC50 (L929) [µM] | IC50 [4] [µM] | IC50 [5] [µM] | Ratio [6] | inhibition (LCC6MDR (human)) | Activity (LCC-6 [9]) | Activity (LCC-6 [10]) | Ratio IC50/EC50 [14] | Ratio [16] | Ratio [17]
6 |  | Active | Not Active | Active | 2.7 | Not Active |  |  | COc1cc(OC)c2c(c1)O[C@H](c1cc(OC)c(OC)c(OC)c1)[C@H](OC(=O)/C=C/c1cc(OC)c(OC)c(OC)c1)C2 | Dose-dependent effect | Active | > 100 | > 100 | > 100 |  | Active | inactive | inactive |  |  | 
7 | 43.8 |  |  |  | 2.7 |  |  |  | COc1cc(OC)c2c(c1)O[C@H](c1cc(OC)c(OC)c(OC)c1)[C@H](OC(=O)c1ccc(F)c(NC(=O)c3cc(OC)c(OC)c(OC)c3)c1)C2 |  | Active | > 100 | > 100 | > 100 |  | Active |  | inactive | >467 | 0.9 | 2.3
8 | 53.6 | Active | Not Active | Active |  | Not Active | 0.0027 |  | COc1cc(OC)c2c(c1)O[C@H](c1cc(OC)c(OC)c(OC)c1)[C@@H](OC(=O)c1ccc(F)c(NC(=O)c3cc(OC)c(OC)c(OC)c3)c1)C2 |  |  | > 100 | > 100 | > 100 |  |  |  |  | >714 | 2.6 | 12.3
